The results in this text go back to ChEMBL document CHEMBL3108741 (J Med Chem, 2014).

Activity calls are given as the source filed them. A value given as a limit tells only on which side of the number the result lay.

The species entered for series [1] is Rattus norvegicus. Briefly: Positive allosteric modulation of rat alpha1beta2gamma2L GABAA receptor expressed in Xenopus laevis oocytes assessed as potentiation of GABA-induced chloride current elicitation at 10 uM by two-electrode voltage clamp technique relative to control. The series is classed as cell-based. For orientation: Two-electrode voltage clamp is typically applied to oocytes expressing channels or transporters.

Series [2] relates to Mus musculus. Briefly: Anesthetic effect in mouse assessed as duration of loss of righting reflex at 16 mg/kg, iv. Type of series: functional. The procedure, abridged:
(§1)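 Mice, tail vein injection; compound in 22.5% aqueous 2-(hydroxypropyl)-β-cyclodextrin, lower doses by serial dilution of the 8 mg/kg stock with 0.9% saline. Anesthesia scored as loss of righting reflex; duration of LRR recorded at each dose.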

For series [3], the system named is HEK293. Briefly: Positive allosteric modulation of rat alpha1Q241Lbeta2gamma2L GABAA receptor mutant expressed in HEK293 cells assessed as potentiation of GABA-induced chloride current elicitation at 20 uM by […] relative to control. The series is classed as cell-based. The procedure, abridged: (§2)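 HEK 293 cells expressing wild-type or α1 mutant receptors, whole-cell recording. Peak currents elicited by GABA at 5 μM for wild type or 10 μM for mutants (11–17% of maximal), with or without 20 μM compound. Mean ± S.D., 4–7 cells per receptor–compound combination.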

Series [4] concerns HEK293. Nature of the series: Positive allosteric modulation of wild type rat alpha1beta2gamma2L GABAA receptor expressed in HEK293 cells assessed as longest-lived intracluster open time at 20 uM by […] relative to control. Type of series: cell-based.
Series [5] has as its system Mus musculus. Nature of the series: Anesthetic effect in mouse assessed as onset of loss of righting reflex at 1 to 8 mg/kg, iv. Particulars: dose mg/kg 1-8. The series is classed as functional. Put shortly:
(§3)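 Tail-vein injection in mice, with anesthesia read as loss of righting reflex (LRR): duration, onset and recovery scored. Compounds were dissolved in 22.5% aqueous 2-(hydroxypropyl)-β-cyclodextrin. Lower doses came from serial dilution of the 8 mg/kg solution with 0.9% saline. Doses tested were 1, 2, 4 and 8 mg/kg.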

Series [6] is filed under the species Rattus norvegicus. Nature of the series: Positive allosteric modulation of rat alpha1beta2gamma2L GABAA receptor expressed in Xenopus laevis oocytes assessed as potentiation of GABA-induced chloride current elicitation by two-electrode voltage clamp technique relative to control. Type of series: cell-based.
Series [7] concerns Mus musculus. Briefly: Anesthetic effect in mouse assessed as recovery of righting reflex at 8 to 16 mg/kg, iv. Particulars: dose mg/kg 8-16. Type of series: functional. Put shortly: (§4)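 Mice were given intravenous tail-vein injections at 8 and 16 mg/kg. The compound was in 22.5% aqueous 2-(hydroxypropyl)-β-cyclodextrin. Anesthesia was defined as loss of righting reflex, and onset, duration and recovery of the reflex were followed.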

Series [8] relates to Xenopus laevis. Briefly: Anesthetic effect on prelimb-bud stage Xenopus laevis tadpole assessed as loss of swimming reflex after 3 hrs. Type of series: functional, organism-based.
In series [9] the test system is HEK293. Briefly: Positive allosteric modulation of wild type rat alpha1beta2gamma2L GABAA receptor expressed in HEK293 cells assessed as OT long at 20 uM by […]. Type of series: cell-based. Put shortly:
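Single-channel recording of rat wild-type α1β2γ2L GABAA receptors. Receptors were activated by 50 μM GABA with or without 20 μM compound, in 4-7 patches. Intracluster open-time histograms were fitted to sums of two or three exponentials, and the long open-time component was taken from the fit.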

Series [10] has as its system HEK293. Briefly: Positive allosteric modulation of wild type rat alpha1beta2gamma2L GABAA receptor expressed in HEK293 cells assessed as longest-lived intracluster closed time at 20 uM by […] relative to control. The series is classed as cell-based.
The species entered for series [11] is Rattus norvegicus. Briefly: Positive allosteric modulation of rat alpha1beta2gamma2L GABAA receptor expressed in Xenopus laevis oocytes assessed as potentiation of GABA-induced chloride current elicitation at 0.1 uM by two-electrode voltage clamp technique relative to control. The series is classed as cell-based.
The subject of series [12] is HEK293. Briefly: Positive allosteric modulation of wild type rat alpha1beta2gamma2L GABAA receptor expressed in HEK293 cells assessed as potentiation of GABA-induced chloride current elicitation at 20 uM by […] relative to control. Type of series: cell-based. The procedure, abridged: as §2
Series [13] deals with HEK293. Nature of the series: Positive allosteric modulation of rat alpha1W245Lbeta2gamma2L GABAA receptor mutant expressed in HEK293 cells assessed as potentiation of GABA-induced chloride current elicitation at 20 uM by […] relative to control. Type of series: cell-based. The procedure, abridged: as §2
A short description of series [14]: Lipophilicity, log P of the compound. Type of series: physicochemical. The conditions noted are these: octanol/water.
For series [15], the system named is HEK293. Nature of the series: Positive allosteric modulation of rat alpha1S240Lbeta2gamma2L GABAA receptor mutant expressed in HEK293 cells assessed as potentiation of GABA-induced chloride current elicitation at 20 uM by […] relative to control. Type of series: cell-based. The procedure, abridged: as §2
Series [16] in a line: Displacement of [35S]TBPS from rat picrotoxin binding site of GABAA receptor after 2 hrs by scintillation counting analysis. The procedure, abridged:
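[35S]TBPS binding inhibition; duplicate experiments each run in triplicate, mean ± SEM. Highest concentration tested 30 μM; IC50 from fitted binding curve, with maximal displacement noted where inhibition was partial.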

For series [17], the species on record is Rattus norvegicus. Briefly: Positive allosteric modulation of rat alpha1beta2gamma2L GABAA receptor expressed in Xenopus laevis oocytes assessed as potentiation of GABA-induced chloride current elicitation at 1 uM by two-electrode voltage clamp technique relative to control. The series is classed as cell-based.
Series [18] deals with Mus musculus. Briefly: Anesthetic effect in mouse assessed as duration of loss of righting reflex at 8 mg/kg, iv. Type of series: functional. The procedure, abridged:
as §3

For series [19], the system named is Mus musculus. Nature of the series: Anesthetic effect in mouse assessed as onset of loss of righting reflex at 8 to 16 mg/kg, iv. The series is classed as functional. Particulars: dose mg/kg 8-16. The procedure, abridged:
as §4

For series [20], the system named is Xenopus laevis. Briefly: Anesthetic effect on prelimb-bud stage Xenopus laevis tadpole assessed as loss of righting reflex after 3 hrs. The series is classed as functional, organism-based.
Series [21] is filed under the species Rattus norvegicus. Briefly: […] of rat alpha1beta2gamma2L GABAA receptor expressed in Xenopus laevis oocytes assessed as chloride current elicitation at 10 uM by two-electrode voltage clamp technique relative to GABA. Type of series: cell-based. Put shortly:
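Rat α1β2γ2L GABAA receptors expressed in Xenopus oocytes, at least four oocytes. Direct current gated by 10 μM compound without GABA, expressed as the ratio of compound-only current to current evoked by 2 μM GABA; mean ± SEM.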

Series [22] relates to Mus musculus. Briefly: Anesthetic effect in mouse assessed as recovery of righting reflex at 1 to 8 mg/kg, iv. Particulars: dose mg/kg 1-8. The series is classed as functional. Put shortly:
as §1

The test system of series [23] is Mus musculus. Briefly: Anesthetic effect in mouse assessed as duration of loss of righting reflex at 1 mg/kg, iv. The series is classed as functional, organism-based. On the set-up: dose 1 mg/kg. Put shortly:
as §3

Series [24] has as its system Mus musculus. Briefly: Anesthetic effect in mouse assessed as duration of loss of righting reflex at 2 mg/kg, iv. The series is classed as functional. Put shortly: as §3
Series [25] has as its system Mus musculus. Nature of the series: Anesthetic effect in mouse assessed as duration of loss of righting reflex at 4 mg/kg, iv. Type of series: functional. The procedure, abridged: as §3

Usually EC50 stands for the midpoint of the concentration-response curve. One may read the logP as the decadic logarithm of the partition coefficient of the neutral form, usually between octanol and water. Low readings indicate lower lipophilicity, high ones higher lipophilicity. As a reminder, the IC50 is the concentration that inhibits the measured activity by half. Regarding `C[C@@]12CC[C@H]3[C@@H](CC[C@@H]4C[C@@H](O)CC[C@]43C)[C@@H]1CC(=O)C2`, the Ratio in the series listed under Rattus norvegicus [1] turned out to be 34.7; in the series with HEK293 [3], 1.3; with HEK293 [4], 0.57; with HEK293 [10], 0.05; in the series filed under Rattus norvegicus [11] it was 1.42; in the series with HEK293 [12], 7.8. For the same compound, the Ratio with HEK293 [13] turned out to be 1; in the series with HEK293 [15] it was 7.6; in the series filed under Rattus norvegicus [17], 7.72; in the series filed under Rattus norvegicus [21] it was 0.15. Also, the Time with Mus musculus [2] is on record as 7 min; in the series with Mus musculus [5] it was less than 30 s; in the series on Mus musculus [7] it was 1 min; in the series on Mus musculus [18] it was 3 min; with Mus musculus [19] it was less than 30 s; in the series with Mus musculus [22], 1 min. Besides, the Activity result in the series listed under Rattus norvegicus [6] is “Dose-dependent effect”. Further, the values for the EC50 in the series on Xenopus laevis [8] and with Xenopus laevis [20] were 1730 nM and 550 nM, respectively. Also, the TIME in the series on HEK293 [9] amounted to 12.4 ms. Also, the log partition coefficient (logP) in series [14] worked out at 3.71. The compound further came in with an IC50 in series [16] of 81 nM.
`CO[C@H]1[C@H]2CC[C@H]3[C@@H]4CC(=O)C[C@]4(C)CC[C@@H]3[C@]2(C)CC[C@@H]1O`: the Ratio in the series filed under Rattus norvegicus [1] amounted to 16; with HEK293 [3] it was 1.3; in the series with HEK293 [4] it was 0.53; in the series on HEK293 [10] it was 0.06; in the series filed under Rattus norvegicus [11], 1.41; in the series with HEK293 [12], 9.2. Moreover, the Ratio in the series with HEK293 [13] was 0.9; in the series on HEK293 [15], 9.4; in the series filed under Rattus norvegicus [17] it was 6.48; in the series filed under Rattus norvegicus [21], 0.08. Besides, in the series on Mus musculus [23], the outcome was inactive. Besides, the Time in the series on Mus musculus [5] is on record as less than 30 s; with Mus musculus [7], 1 min; with Mus musculus [18], 9 min; in the series on Mus musculus [19], less than 30 s; with Mus musculus [24] it was 1 min; with Mus musculus [25], 5 min. Further, the Time in the series on Mus musculus [22] is reported as 1 min. Moreover, the Activity result in the series listed under Rattus norvegicus [6] is “Dose-dependent effect”. Moreover, the concentration for a half-maximal effect (EC50) in the series on Xenopus laevis [8] came out at 1730 nM; in the series with Xenopus laevis [20], 340 nM. The TIME with HEK293 [9] came to 17.7 ms. The lipophilicity (logP) in series [14] is 3.19. Further, in series [16], the IC50 worked out at 83 nM.
